Key:
[1] = melting temperature; fluorescence melt of hairpins on a sequencing array, two-state fit, raised by 9.35 °C to match UV melts; conditions: sodium 0.088 M
Method in brief: (§1)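 Melting temperature and folding enthalpy were derived from bootstrapped two-state fits. The fitted temperatures were raised by 9.35 °C to agree with UV melts, and four replicates were combined by inverse variance. The underlying data were Cy3 fluorescence images of library hairpins, with annealed Cy3 and quencher oligos, on a sequenced MiSeq flow cell in 50 mM Na-HEPES pH 8.0, 25 mM NaCl, taken in 2.5 °C steps up to 60 °C, normalised to pre-quench Cy3 and to control constructs.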

[2] = folding enthalpy; higher = less favourable; fluorescence melt of hairpins on a sequencing array, two-state fit; conditions: sodium 0.088 M
Method in brief: as §1

Row | Sequence | Tm [1] [°C] | folding enthalpy [2] [kcal/mol]
1 | GTTACCCGAAAGGGCAAC (((.(((....))).))) | 47.3 | -24.4
2 | GTTACCCGAAAGGGGAAC (((.(((....))).))) | 61.5 | -32.2
3 | GTTACCGAAAGGTATAAC ((((((....)))..))) | 31.1 | -11.7
4 | GTTACCGAAAGGTGCAAC ((((((....)))..))) | 27.3 | -8.88
5 | GTTACCGGAAACGATAAC ((((.((....)).)))) | 36.1 | -26.6
6 | GTTACCGGAAACGGCAAC (((.(((....))).))) | 44 | -24.6
7 | GTTACCGGAAACGGTAGC (.(((((....))))).) | 50.4 | -18.9
8 | GTTACGCGAAAGCGCAAC (((.(((....))).))) | 49.3 | -19.4
9 | GTTACGGGAAACCATAAC ((((.((....)).)))) | 30 | -15.6
10 | GTTACTCGAAAGAGCAAC (((.(((....))).))) | 43.3 | -27.5
11 | GTTACTGGAAACAGCAAC (((.(((....))).))) | 36 | -28
12 | GTTAGACGAAAGTCAAAC (((.(((....))).))) | 43.6 | -18.6
13 | GTTAGACGAAAGTCAAC (((.(((....)))))) | 43 | -13.4
14 | GTTAGAGGAAACCCTAAC (((((.(....).))))) | 31.9 | -17.9
15 | GTTAGCCGAAAGGCAAAC (((.(((....))).))) | 48.6 | -18.1
16 | GTTAGCGAAAGCTCGAAC ((((((....)))..))) | 22.9 | -7.85
17 | GTTAGCGCGAAAGCGAAC (((..(((....)))))) | 27.7 | -6.83
18 | GTTAGCGGAAACGCTAGC (.(((((....))))).) | 49.3 | -16.1
19 | GTTAGCGGAAACGTTGAC ((.(.((....)).).)) | 30 | -14.7
20 | GTTAGGCGAAAGCCGAAC (((.(((....))).))) | 55.9 | -19.6
21 | GTTAGGGGAAACCCCAAC (((.(((....))).))) | 37.4 | -19
22 | GTTAGGGGAAACCCTAGC (.(((((....))))).) | 40.7 | -21.5
23 | GTTAGTCGAAAGACCAAC (((.(((....))).))) | 37 | -19.1

Row | Sequence | Tm [1] [°C] | folding enthalpy [2] [kcal/mol]
24 | GTTAGTGGAAACACCAAC (((.(((....))).))) | 29.3 | -13.3
25 | GTTATAGAAATATAAC ((((((....)))))) | 33.6 | -17.1
26 | GTTATAGGAAACTATGAC ((.((((....)))).)) | 33 | -23
27 | GTTATCCGAAAGGAAAAC (((.(((....))).))) | 40.8 | -25.2
28 | GTTATCGAAAGATAAC ((((((....)))))) | 53.1 | -42.8
29 | GTTATCGAAAGATACAAC ((((((....)))..))) | 23.5 | -9.31
30 | GTTATCGGAAACGATAAC (((((((....))))))) | 57 | -46.2
31 | GTTATCGGAAACGGTAAC ((((.((....)).)))) | 44.9 | -26.8
32 | GTTATGCGAAAGCAAAC (((.(((....)))))) | 36.5 | -14.3
33 | GTTATGGAAACATAAC ((((((....)))))) | 47.5 | -30.3
34 | GTTATGGCGAAAGCCAAC (((..(((....)))))) | 29.5 | -8.21
35 | GTTATTGGAAACAATAGC (.(((((....))))).) | 33.4 | -18.9
36 | GTTATTGGAAACAATGAC ((.((((....)))).)) | 36.9 | -32.5
37 | GTTATTGGAAACAGTAAC ((((.((....)).)))) | 33.4 | -27.5
38 | GTTATTGGAAACGATAAC (((((.(....).))))) | 38.7 | -21.5
39 | GTTCAAGGAAACCTGAAC (((((.(....).))))) | 35.6 | -30.1
40 | GTTCAAGGAAACTTGAGC (.(((((....))))).) | 40.1 | -22.5
41 | GTTCACCCGAAAGGGAAC (((..(((....)))))) | 37.2 | -14.3
42 | GTTCACCGAAAGGTTAAC (((.(((....))).))) | 42.3 | -26.4
43 | GTTCACGAAAGTGACAAC ((((((....)))..))) | 35.3 | -10.1
44 | GTTCACGAAAGTGAGAAC ((((((....)))..))) | 37.5 | -11.2
45 | GTTCACGAAAGTGTAAAC ((((((....)))..))) | 28.2 | -12.3
46 | GTTCACGAAAGTGTTAAC ((((((....)))..))) | 28 | -12.2

Row | Sequence | Tm [1] [°C] | folding enthalpy [2] [kcal/mol]
47 | GTTCAGAAATGAAC (((((....))))) | 41.8 | -21.2
48 | GTTCAGCGAAAGCTAAAC (((.(((....))).))) | 37.8 | -21.6
49 | GTTCAGCGAAAGCTCAAC (((.(((....))).))) | 33.2 | -15.4
50 | GTTCAGGGAAACCTGGAC ((.((((....)))).)) | 48.9 | -29.6
51 | GTTCATCGAAAGATAAC (((.(((....)))))) | 32.3 | -12.4
52 | GTTCCCACGAAAGTGAAC (((..(((....)))))) | 25.7 | -10
53 | GTTCCCCGAAAGGGCAAC (((.(((....))).))) | 35.2 | -14.5
54 | GTTCCCGAAAGGGCAAAC ((((((....)))..))) | 28.9 | -9.62
55 | GTTCCCGAAAGGGTAAAC ((((((....)))..))) | 28.8 | -11.5
56 | GTTCCCGAAAGGGTAAC ((((((....))).))) | 40.9 | -17.6
57 | GTTCCGCGAAAGCGAAC (((.(((....)))))) | 50.8 | -14.7
58 | GTTCCTCGAAAGAGTAAC (((.(((....))).))) | 34.1 | -27.6
59 | GTTCCTGGAAACAGGAAC (((((((....))))))) | 63.5 | -40.9
60 | GTTCGACGAAAGTCCAAC (((.(((....))).))) | 34.5 | -19.8
61 | GTTCGCACGAAAGTGAAC (((..(((....)))))) | 39 | -16.3
62 | GTTCGCCGAAAGGCAAAC (((.(((....))).))) | 46.9 | -18.1
63 | GTTCGCGAAAGCGAAAAC ((((((....)))..))) | 47.4 | -9.22
64 | GTTCGCGAAAGCGATAAC ((((((....)))..))) | 32.7 | -8.04
65 | GTTCGCGAAAGCGCGAAC ((((((....)))..))) | 65 | -27.4
66 | GTTCGCGAAAGCGGGAAC ((((((....)))..))) | 40.7 | -11.8
67 | GTTCGCGGAAACGTGAAC ((((.((....)).)))) | 56.8 | -37.7
68 | GTTCGCGGAAACGTGGAC ((.(.((....)).).)) | 44.8 | -26.9
69 | GTTCGGGGAAACCCGGAC ((.((((....)))).)) | 54.9 | -42.2

Row | Sequence | Tm [1] [°C] | folding enthalpy [2] [kcal/mol]
70 | GTTCGTGGAAACACAAAC (((.(((....))).))) | 34 | -22.1
71 | GTTCTAGAAATAGAAC ((((((....)))))) | 41.1 | -28.4
72 | GTTCTAGGAAACCAGAAC (((((.(....).))))) | 35.6 | -26.6
73 | GTTCTCGAAAGAGAAAAC ((((((....)))..))) | 32.6 | -14
74 | GTTCTCGAAAGAGACAAC ((((((....)))..))) | 30.6 | -11.6
75 | GTTCTCGAAAGAGTAAAC ((((((....)))..))) | 27.9 | -12.5
76 | GTTCTCGGAAACGAGGAC ((.((((....)))).)) | 52 | -28.7
77 | GTTCTGACGAAAGTCAAC (((..(((....)))))) | 25.2 | -8.85
78 | GTTCTGCGAAAGCAAAC (((.(((....)))))) | 36.9 | -13.5
79 | GTTCTGGAAACAGAAC ((((((....)))))) | 53.4 | -37.2
80 | GTTCTGGGAAACTAGGAC ((.((.(....).)).)) | 28.8 | -9.14
81 | GTTCTGTCGAAAGACAAC (((..(((....)))))) | 23.8 | -9.57
82 | GTTCTTCGAAAGAACAAC (((.(((....))).))) | 32 | -14.9
83 | GTTCTTGGAAACAAGAAC (((((((....))))))) | 55.5 | -41.7
84 | GTTGAAGAAATTCAAC ((((((....)))))) | 45.8 | -27.1
85 | GTTGAAGGAAACCTCAAC (((((.(....).))))) | 36 | -31
86 | GTTGACCCGAAAGGGAAC (((..(((....)))))) | 37.8 | -14.3
87 | GTTGACCGAAAGGTAAAC (((.(((....))).))) | 48.7 | -30.7
88 | GTTGACCGAAAGGTTAAC (((.(((....))).))) | 53.1 | -33.7
89 | GTTGACGAAAGTCCAAAC ((((((....)))..))) | 24.3 | -9.18
90 | GTTGAGCGAAAGCTGAAC (((.(((....))).))) | 46.2 | -23.9
91 | GTTGAGCGAAAGCTTAAC (((.(((....))).))) | 52.4 | -26.4

Reference: the array DNA melting data of Ke et al. (doi:10.1101/2024.01.08.574731)
